Measured values taken from ChEMBL document CHEMBL1124378, “Synthesis and pharmacological evaluation of a series of 4-piperazinylpyrazolo[3,4-b]- and -[4,3-b][1,5]benzodiazepines as potential anxiolytics” (J Med Chem, 1989).

Assays:
Rattus norvegicus [1] = assay: The compound was evaluated for the anticonflict behavior in male wistar rats as rate of responses (conflict) following dose of 40 mg/kg po; assay type: functional
In short: (§1)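 Male Wistar rats on 23-h food deprivation, water ad libitum, trained to lever-press for food on continuous reinforcement until stable. Compound or vehicle given orally in randomized sequence 60 min before testing. Responses/min were recorded in reward, timeout and conflict components. Differences from control were tested by Wilcoxon test.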

Rattus norvegicus [2] = assay: The compound was evaluated for the anticonflict behavior in male wistar rats as rate of responses (timeout) following dose of 10 mg/kg po; assay type: functional; parameters: unit: responses/min; in short: as §1
Rattus norvegicus [3] = assay: The compound was evaluated for the anticonflict behavior in male wistar rats as rate of responses (reward) following dose of 10 mg/kg po; assay type: functional; parameters: unit: responses/min; in short: as §1
Rattus norvegicus [4] = species: Rattus norvegicus; assay: compound behavior in rat; assay type: functional; parameters: unit not given here
In short: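 Olac-Wistar rats (180-190 g), eight per group, dosed orally, front paws placed on a 1.5-cm rod 7 cm above the table. Tested at 0.5, 1, 1.5, 2, 3, 4 and 5 h, up to 20 min hold. Each animal's maximum score (0-5 by time held) was summed, giving a group maximum of 40.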

Rattus norvegicus [5] = assay: The compound was evaluated for the anticonflict behavior in male wistar rats as rate of responses (conflict) following dose of 10 mg/kg po; assay type: functional; parameters: unit: responses/min; in short: as §1
Rattus norvegicus [6] = assay: The compound was evaluated for the anticonflict behavior in male wistar rats as rate of responses (conflict) following dose of 0 mg/kg po; assay type: functional; parameters: unit: responses/min; in short: as §1
Rattus norvegicus [7] = assay: Compound administered perorally was evaluated for the conditioned avoidance response in rats; assay type: functional
In short: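 Olac-Wistar rats (120-130 g) trained to cross a shuttle box on a 5-s buzzer, with mild shock if no response within 1 s after it ends. Only high-responders used. Groups of five were dosed orally in water or 0.5% carboxymethylcellulose 1 h 50 min before testing. After 10-min habituation they were tested 20 min. Blockade = shocks as % of stimuli presented.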

Rattus norvegicus [8] = assay: The compound was evaluated for the anticonflict behavior in male wistar rats as rate of responses (timeout) following dose of 0 mg/kg po; assay type: functional; in short: as §1
Rattus norvegicus [9] = assay: The compound was evaluated for the anticonflict behavior in male wistar rats as rate of responses (timeout) following dose of 40 mg/kg po; assay type: functional; in short: as §1
[10] = biological target: D(2) dopamine receptor (Bos taurus) (UniProt P20288); assay: Inhibition of [3H]spiperone binding to dopamine receptor D2 from calf caudate
Rattus norvegicus [11] = assay: The compound was evaluated for the anticonflict behavior in male wistar rats as rate of responses (reward) following dose of 5.0 mg/kg po; assay type: functional; parameters: unit: responses/min; in short: as §1
Rattus norvegicus [12] = assay: The compound was evaluated for the anticonflict behavior in male wistar rats as rate of responses (timeout) following dose of 20 mg/kg po; assay type: functional; parameters: unit: responses/min; in short: as §1
Rattus norvegicus [13] = assay: The compound was evaluated for the anticonflict behavior in male wistar rats as rate of responses (conflict) following dose of 5.0 mg/kg po; assay type: functional; parameters: unit: responses/min; in short: as §1
Mus musculus [14] = assay: Compound administered perorally was evaluated for the dose below which no catalepsy was observed at any time period; assay type: functional
In short: (§2)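 CFW mice (21-23 g), three per group, dosed orally in water or 0.5% carboxymethylcellulose. Checked at 0.25, 2.5 and 5.0 h for holding one hind limb on a 2-cm rubber bung and staying on a vertical grid, judged against a control by a trained observer.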

Mus musculus [15] = assay: Compound administered perorally was evaluated for the hypothermia (rectal temperature) in mice; assay type: functional
In short: (§3)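 Groups of three CFW mice (21-23 g) received oral compound in water or 0.5% carboxymethylcellulose. Rectal temperature was taken at 0.25, 2.5 and 5.0 h. Mean change from the group's initial mean was summed over the three times. Hypothermia scored if the summed reduction was >4 °C.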

Rattus norvegicus [16] = assay: The compound was evaluated for the anticonflict behavior in male wistar rats as rate of responses (reward) following dose of 40 mg/kg po; assay type: functional; in short: as §1
[17] = biological target: Muscarinic acetylcholine receptor; assay: Inhibition of [3H]QNB binding to muscarinic cholinergic receptor from male Olac rat brain.
Rattus norvegicus [18] = assay: The compound was evaluated for the anticonflict behavior in male wistar rats as rate of responses (conflic) following dose of 20 mg/kg po; assay type: functional; parameters: unit: responses/min; in short: as §1
Rattus norvegicus [19] = assay: The compound was evaluated for the anticonflict behavior in male wistar rats as rate of responses (timeout) following dose of 5.0 mg/kg po; assay type: functional; parameters: unit: responses/min; in short: as §1
Rattus norvegicus [20] = assay: The compound was evaluated for the anticonflict behavior in male wistar rats as rate of responses (reward) following dose of 20 mg/kg po; assay type: functional; parameters: unit: responses/min; in short: as §1
Rattus norvegicus [21] = assay: Rotarod response in rat to assess muscular incoordination (following p.o. dosing); assay type: functional
In short: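 Male Olac-Wistar rats (140-150 g), five per group, fed ad libitum, dosed orally. Tested 1 and 2 h later on a horizontal rod (2 rpm, 32 mm diameter), maximum 30 s. Mean time compared with vehicle controls by Mann-Whitney U test, significant at p < 0.05.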

Rattus norvegicus [22] = assay: The compound was evaluated for the anticonflict behavior in male wistar rats as rate of responses (reward) following dose of 0 mg/kg po; assay type: functional; parameters: unit: responses/min; in short: as §1
Rattus norvegicus [23] = assay: The compound was evaluated for the anticonflict behavior in male wistar rats as rate of responses (conflict) following dose of 2.5 mg/kg po; assay type: functional; in short: as §1
Rattus norvegicus [24] = assay: The compound was evaluated for the anticonflict behavior in male wistar rats as rate of responses (reward) following dose of 2.5 mg/kg po; assay type: functional; in short: as §1
Rattus norvegicus [25] = assay: The compound was evaluated for the anticonflict behavior in male wistar rats as rate of responses (timeout) following dose of 2.5 mg/kg po; assay type: functional; in short: as §1
Mus musculus [26] = assay: Dose below which no catalepsy was observed at any time period (following p.o. dosing); assay type: functional; in short: as §2
Mus musculus [27] = assay: Compound administered perorally was evaluated for the hypothermia (rectal temperature ) in mice; assay type: functional; in short: as §3
Rattus norvegicus [28] = assay: Compound administered perorally was evaluated for the conditioned avoidance response in rats

| Compound | Activity (Rattus norvegicus [1]) | Activity (Rattus norvegicus [2]) | Activity (Rattus norvegicus [3]) | Activity (Rattus norvegicus [4]) | Activity (Rattus norvegicus [5]) | Activity (Rattus norvegicus [6]) | ED (Rattus norvegicus [7]) | Activity (Rattus norvegicus [8]) | Activity (Rattus norvegicus [9]) | IC50 [10] | Activity (Rattus norvegicus [11]) | Activity (Rattus norvegicus [12]) | Activity (Rattus norvegicus [13]) | EDmin (Mus musculus [15]) | Activity (Rattus norvegicus [16]) | IC50 [17] | Activity (Rattus norvegicus [18]) | Activity (Rattus norvegicus [19]) | Activity (Rattus norvegicus [20]) | ED (Rattus norvegicus [21]) | further results |
| --- | --- | --- | --- | --- | --- | --- | --- | --- | --- | --- | --- | --- | --- | --- | --- | --- | --- | --- | --- | --- | --- |
| CN1CCN(C2=Nc3cc(F)ccc3Nc3nn(C)cc32)CC1 | 10.1 | 7.4 | 42.1 | >100 | 9.6 | 3 | 100 mg/kg | 5.4 | 15.4 | 2600 nM | 45.1 | 15.4 | 3.9 | 1.6 mg/kg | 48.3 | 150000 nM | 6.9 | 5.7 | 45.9 | >20 mg/kg | EDmin (Mus musculus [14]): 50 mg/kg; Activity (Rattus norvegicus [22]): 47.3 |
| CN1CCN(C2=Nc3cc(Cl)ccc3Nc3nn(C)cc32)CC1 | 4.8 | 6.5 | 26.3 | >25 | 8.1 | 1.1 | 10 mg/kg | 2.1 | 4.6 | 680 nM | 27.5 | 9.6 | 6 | 0.8 mg/kg | 14.1 | 8900 nM | 7.8 | 7.9 | 5.4 | >10 mg/kg | Activity (Rattus norvegicus [23]): 5.6; Activity (Rattus norvegicus [24]): 24.9; Activity (Rattus norvegicus [25]): 9.3; Activity (Rattus norvegicus [22]): 24.9; EDmin (Mus musculus [26]): 12.5 mg/kg |
| CN1CCN(C2=Nc3cc(F)ccc3Nc3c2cnn3C)CC1 | – | – | – | – | – | – | – | – | – | – | – | – | – | – | – | – | – | – | – | >50 mg/kg | EDmin (Mus musculus [27]): 100 mg/kg; EDmin (Mus musculus [26]): >200 mg/kg; ED (Rattus norvegicus [28]): >50 mg/kg |
